Experimental data taken from PMC5689172 (Biochemistry and Biophysics Reports, 2016).
≈ marks a conversion by molar mass, not a printed value. Like-named read-outs stand apart in the source and are kept apart here.

How the values were obtained:
[1] = tested on: S. aureus ATCC 25923; experiment: Antimicrobial activity, agar dilution method; format: cell-based; details: Staphylococcus aureus, ATCC25923
Outline: (§1)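 Test compound in DMSO, mixed with Mueller–Hinton broth, two-fold serially diluted, and incorporated into MH agar at final 0.25–256 μg/mL. Agar with 0.5% DMSO served as reagent control. Organisms were grown overnight in MH broth at 37 °C, diluted in normal saline to 0.5 McFarland (1.5×10⁸ CFU/mL), and inoculated onto plates. Plates were incubated at 37 °C for 24–48 h, then MIC was recorded.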

[2] = tested on: S. aureus ATCC 29213; experiment: Antimicrobial activity, agar dilution method; format: cell-based; details: Staphylococcus aureus, ATCC29213
Outline: as §1

[3] = tested on: S. epidermidis ATCC 12228; experiment: Antimicrobial activity, agar dilution method; format: cell-based; details: Staphylococcus epidermidis, ATCC12228
Outline: as §1

[4] = tested on: M. luteus ATCC 10240; experiment: Antimicrobial activity, agar dilution method; format: cell-based; details: Micrococcus luteus, ATCC10240
Outline: as §1

[5] = tested on: E. faecalis ATCC 29212; experiment: Antimicrobial activity, agar dilution method; format: cell-based; details: Enterococcus faecalis, ATCC29212
Outline: as §1

[6] = tested on: E. faecalis ATCC 33186; experiment: Antimicrobial activity, agar dilution method; format: cell-based; details: Enterococcus faecalis, ATCC33186
Outline: as §1

[7] = tested on: C. diphtheriae NCTC 10356; experiment: Antimicrobial activity, agar dilution method; format: cell-based; details: Corynebacterium diphtheriae, NCTC10356
Outline: as §1

[8] = tested on: B. subtilis ATCC 6633; experiment: Antimicrobial activity, agar dilution method; format: cell-based; details: Bacillus subtilis, ATCC6633
Outline: as §1

[9] = tested on: B. cereus; experiment: Antimicrobial activity, agar dilution method; format: cell-based; details: Bacillus cereus
Outline: as §1

[10] = tested on: L. monocytogenes; experiment: Antimicrobial activity, agar dilution method; format: cell-based; details: Listeria monocytogenes
Outline: as §1

[11] = tested on: E. coli ATCC 25922; experiment: Antimicrobial activity, agar dilution method; format: cell-based; details: Escherichia coli, ATCC25922
Outline: as §1

[12] = tested on: K. pneumoniae ATCC 700603; experiment: Antimicrobial activity, agar dilution method; format: cell-based; details: Klebsiella pneumoniae, ATCC700603
Outline: as §1

[13] = tested on: S. marcescens ATCC 8100; experiment: Antimicrobial activity, agar dilution method; format: cell-based; details: Serratia marcescens, ATCC8100
Outline: as §1

[14] = tested on: S. Typhimurium ATCC 13311; experiment: Antimicrobial activity, agar dilution method; format: cell-based; details: Salmonella enterica, ATCC13311|TYPHIMURIUM
Outline: as §1

[15] = tested on: S. Choleraesuis ATCC 10708; experiment: Antimicrobial activity, agar dilution method; format: cell-based; details: Salmonella enterica, ATCC10708|CHOLERAESUIS
Outline: as §1

[16] = tested on: S. Enteritidis; experiment: Antimicrobial activity, agar dilution method; format: cell-based; details: Salmonella enterica
Outline: as §1

[17] = tested on: S. dysenteriae; experiment: Antimicrobial activity, agar dilution method; format: cell-based; details: Shigella dysenteriae
Outline: as §1

[18] = tested on: M. morganii; experiment: Antimicrobial activity, agar dilution method; format: cell-based; details: Morganella morganii
Outline: as §1

[19] = tested on: C. freundii; experiment: Antimicrobial activity, agar dilution method; format: cell-based; details: Citrobacter freundii
Outline: as §1

[20] = tested on: P. shigelloides; experiment: Antimicrobial activity, agar dilution method; format: cell-based; details: Plesiomonas shigelloides, P. shigelloides; agar dilution
[21] = tested on: A. hydrophila; experiment: Antimicrobial activity, agar dilution method; format: cell-based; details: Aeromonas hydrophila
Outline: as §1

[22] = tested on: P. aeruginosa ATCC 27853; experiment: Antimicrobial activity, agar dilution method; format: cell-based, Pseudomonas aeruginosa; details: Pseudomonas aeruginosa, ATCC27853
Outline: as §1

[23] = tested on: P. stutzeri ATCC 17587; experiment: Antimicrobial activity, agar dilution method; format: cell-based, Pseudomonas stutzeri; details: Stutzerimonas stutzeri, ATCC17587
Outline: as §1

[24] = tested on: S. putrefaciens ATCC 8071; experiment: Antimicrobial activity, agar dilution method; format: cell-based; details: Shewanella putrefaciens, ATCC8071
Outline: as §1

[25] = tested on: A. xylosoxidans ATCC 27061; experiment: Antimicrobial activity, agar dilution method; format: cell-based; details: Achromobacter xylosoxidans, ATCC27061
Outline: as §1

[26] = tested on: C. albicans ATCC 90028; experiment: Antimicrobial activity, agar dilution method; format: cell-based; details: Candida albicans, ATCC90028
Outline: as §1

[27] = tested on: S. cerevisiae ATCC 2601; experiment: Antimicrobial activity, agar dilution method; format: cell-based; details: Saccharomyces cerevisiae, ATCC2601
Outline: as §1

[28] = tested on: Gram-positive bacteria; experiment: Antimicrobial activity, agar dilution method, summarised over the group; format: cell-based
Outline: as §1

[29] = Antioxidant activity, DPPH radical scavenging assay; format: biochemical; details: for IC50: read-out: RSA IC50, 30 min, 517 nm
Outline: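 Sample solution (test compound, 1 mg/mL in DMSO) was mixed with 0.1 mM DPPH in methanol and kept 30 min in the dark. Absorbance was read at 517 nm. Radical scavenging activity (%) = [1 − Abs(sample)/Abs(control)] × 100. α-Tocopherol was the positive control.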

[30] = Cytotoxicity, MTT assay; format: cell-based; details: human, MRC-5 cells (normal embryonic lung cell line)
[31] = tested on: Gram-negative bacteria; experiment: Antimicrobial activity, agar dilution method, summarised over the group; format: cell-based
Outline: as §1

[32] = tested on: diploid fungi and yeast; experiment: as above; format: cell-based, Candida albicans; details: Saccharomyces cerevisiae, ATCC2601|ATCC90028
Outline: as §1

[33] = tested on: twenty-seven strains of microorganisms; format: cell-based
Outline: as §1

[34] = tested on: MRC-5 cell line; experiment: Cytotoxicity, MTT assay; format: cell-based; details: MRC-5 normal cells, MTT
[35] = tested on: P. aeruginosa; details: anti-biofilm agent; cited from earlier work
[36] = tested on: E. coli; details: cited from earlier work

SMILES | MIC [1] [µM] | MIC [2] [µM] | MIC [3] [µM] | MIC [4] [µM] | MIC [5] [µM] | MIC [6] [µM] | MIC [7] [µM] | MIC [8] [µM] | MIC [9] [µM] | MIC [10] [µM] | MIC [11] [µM] | MIC [12] [µM] | MIC [13] [µM] | MIC [14] [µM] | MIC [15] [µM] | MIC [16] [µM] | MIC [17] [µM] | MIC [18] [µM] | MIC [19] [µM] | MIC [20] [µM] | further results
Oc1ccc(Cl)c2cccnc12 [Cloxyquin (3), cloxyquin] | 89.1 (≈ 16 µg/mL) | 89.1 (≈ 16 µg/mL) | 22.3 (≈ 4 µg/mL) | 22.3 (≈ 4 µg/mL) | 89.1 (≈ 16 µg/mL) | 89.1 (≈ 16 µg/mL) | 22.3 (≈ 4 µg/mL) | 22.3 (≈ 4 µg/mL) | 44.5 (≈ 8 µg/mL) | 5.57 (≈ 1 µg/mL) | 89.1 (≈ 16 µg/mL) | 713 (≈ 128 µg/mL) | 89.1 (≈ 16 µg/mL) | 178 (≈ 32 µg/mL) | 713 (≈ 128 µg/mL) | 178 (≈ 32 µg/mL) | 178 (≈ 32 µg/mL) | 178 (≈ 32 µg/mL) | 178 (≈ 32 µg/mL) | 11.1 (≈ 2 µg/mL) | MIC [21]: 44.5 µM (≈ 8 µg/mL); MIC [22]: > 1430 µM; MIC [23]: 178 µM (≈ 32 µg/mL); MIC [24]: 178 µM (≈ 32 µg/mL); MIC [25]: 89.1 µM (≈ 16 µg/mL); MIC [26]: 178 µM (≈ 32 µg/mL); MIC [27]: 89.1 µM (≈ 16 µg/mL); MIC [28]: 5.57 to 89.1 µM (≈ 1 to 16 µg/mL); IC50 [29]: 1050 µM; IC50 at 48 h [30]: 81.7 ± 0.96 µM
Nc1ccc(O)c2ncccc12 [5-amino-8HQ (8), 5-Amino-8-hydroxyquinoline] | 275 (≈ 44 µg/mL) | 275 (≈ 44 µg/mL) | 275 (≈ 44 µg/mL) | 275 (≈ 44 µg/mL) | 1100 (≈ 176 µg/mL) | 1100 (≈ 176 µg/mL) | 1100 (≈ 176 µg/mL) | 275 (≈ 44 µg/mL) | 275 (≈ 44 µg/mL) | 275 (≈ 44 µg/mL) | 1100 (≈ 176 µg/mL) | 1100 (≈ 176 µg/mL) | 1100 (≈ 176 µg/mL) | 1100 (≈ 176 µg/mL) | 1100 (≈ 176 µg/mL) | 1100 (≈ 176 µg/mL) | 1100 (≈ 176 µg/mL) | 1100 (≈ 176 µg/mL) | 1100 (≈ 176 µg/mL) | 1100 (≈ 176 µg/mL) | MIC [21]: 275 µM (≈ 44 µg/mL); MIC [22]: 1100 µM (≈ 176 µg/mL); MIC [23]: 1100 µM (≈ 176 µg/mL); MIC [24]: 1100 µM (≈ 176 µg/mL); MIC [25]: 549 µM (≈ 88 µg/mL); MIC [26]: 1100 µM (≈ 176 µg/mL); MIC [27]: 1100 µM (≈ 176 µg/mL); MIC [31]: 1100 µM (≈ 176 µg/mL); MIC [32]: ≥ 645 µM; IC50 [29]: 8.71 µM; IC50 at 48 h [30]: 22.1 ± 1.02 µM
Oc1c(I)cc(Cl)c2cccnc12 [CQ (6), clioquinol] | 26.2 (≈ 8 µg/mL) | 26.2 (≈ 8 µg/mL) | 26.2 (≈ 8 µg/mL) | 26.2 (≈ 8 µg/mL) | 26.2 (≈ 8 µg/mL) | 26.2 (≈ 8 µg/mL) | 26.2 (≈ 8 µg/mL) | 26.2 (≈ 8 µg/mL) | 26.2 (≈ 8 µg/mL) | 26.2 (≈ 8 µg/mL) | 26.2 (≈ 8 µg/mL) | > 838 | 26.2 (≈ 8 µg/mL) | 838 (≈ 256 µg/mL) | > 838 | 105 (≈ 32 µg/mL) | 838 (≈ 256 µg/mL) | 838 (≈ 256 µg/mL) | 419 (≈ 128 µg/mL) | 26.2 (≈ 8 µg/mL) | MIC [21]: 26.2 µM (≈ 8 µg/mL); MIC [22]: > 838 µM; MIC [23]: 105 µM (≈ 32 µg/mL); MIC [24]: 26.2 µM (≈ 8 µg/mL); MIC [25]: 26.2 µM (≈ 8 µg/mL); MIC [26]: 26.2 µM (≈ 8 µg/mL); MIC [27]: 26.2 µM (≈ 8 µg/mL); MIC [28]: 26.2 µM (≈ 8 µg/mL); IC50 [29]: 366 µM; IC50 at 48 h [30]: 76.17 ± 0.23 µM
Oc1c(I)cc(I)c2cccnc12 [Iodoquinol (7), iodoquinol] | 645 (≈ 256 µg/mL) | 645 (≈ 256 µg/mL) | 645 (≈ 256 µg/mL) | 322 (≈ 128 µg/mL) | > 645 | > 645 | > 645 | 80.6 (≈ 32 µg/mL) | 645 (≈ 256 µg/mL) | 645 (≈ 256 µg/mL) | > 645 | > 645 | > 645 | > 645 | > 645 | > 645 | 645 (≈ 256 µg/mL) | > 645 | > 645 | 645 (≈ 256 µg/mL) | MIC [21]: 645 µM (≈ 256 µg/mL); MIC [22]: > 645 µM; MIC [23]: > 645 µM; MIC [24]: 645 µM (≈ 256 µg/mL); MIC [25]: > 645 µM; MIC [26]: 645 µM (≈ 256 µg/mL); MIC [27]: > 645 µM; MIC [31]: ≥ 645 µM; MIC [32]: ≥ 645 µM; MIC ([33]; most of the bacterial strains / most of the tested microorganisms): ≥ 645 µM; cytotoxicity in words [34]: non-cytotoxic
O=[N+]([O-])c1ccc(O)c2ncccc12 [NQ (2), Nitroxoline] | 42.1 (≈ 8 µg/mL) | 42.1 (≈ 8 µg/mL) | 42.1 (≈ 8 µg/mL) | 10.5 (≈ 2 µg/mL) | 42.1 (≈ 8 µg/mL) | 42.1 (≈ 8 µg/mL) | 42.1 (≈ 8 µg/mL) | 42.1 (≈ 8 µg/mL) | 21 (≈ 4 µg/mL) | 42.1 (≈ 8 µg/mL) | 21 (≈ 4 µg/mL) | 84.1 (≈ 16 µg/mL) | 21 (≈ 4 µg/mL) | 21 (≈ 4 µg/mL) | 84.1 (≈ 16 µg/mL) | 21 (≈ 4 µg/mL) | 21 (≈ 4 µg/mL) | 42.1 (≈ 8 µg/mL) | 21 (≈ 4 µg/mL) | 42.1 (≈ 8 µg/mL) | MIC [21]: 5.26 µM (≈ 1 µg/mL); MIC [22]: 84.1 µM (≈ 16 µg/mL); MIC [23]: 10.5 µM (≈ 2 µg/mL); MIC [24]: 10.5 µM (≈ 2 µg/mL); MIC [25]: 21 µM (≈ 4 µg/mL); MIC [26]: 42.1 µM (≈ 8 µg/mL); MIC [27]: 42.1 µM (≈ 8 µg/mL); MIC [31]: 5.26 to 84.1 µM (≈ 1 to 16 µg/mL); MIC ([33]; both the Gram-positive and Gram-negative bacteria): 5.26 to 84.1 µM (≈ 1 to 16 µg/mL); antioxidant activity in words [29]: inactive antioxidants; IC50 at 48 h [30]: 88.1 ± 2.11 µM; MIC [35]: 84.14 to 168.28 µM; MIC [36]: 42.07 µM (≈ 8 µg/mL)
